According to ChEMBL document CHEMBL4393740, “Preparation and biological evaluation of soluble tetrapeptide epoxyketone proteasome inhibitors” (Bioorg Med Chem, 2019):

What was measured:
ARH-77 = experiment: Antitumour activity against human ARH77 cells xenografted in nude mouse assessed as tumor growth at 5mg/kg, iv dosed at day 1 ,4, 8 ,11, 15 and 18 for 3 weeks and measured every 2 days by caliper method relative to control; assay type: functional
In short: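 Nude mice given subcutaneous 1 × 10^7 ARH77 cells. Randomized at mean tumour 100-150 mm3 into treatment and control groups, n = 5. Dosed i.v. 5 mg/kg on days 1, 4, 8, 11, 15 and 18 for 3 weeks. Tumours sized by caliper, V = length×width²/2, RTV = Vt/V0. T/C% = mean RTV treated / mean RTV control × 100.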

[1] = Intrinsic clearance in human liver microsomes at 1 uM pre-incubated for 5 min followed by NADP+ addition and measured up to 20 mins by LC-MS analysis; assay type: ADME, Microsome; details: read-out: CLH
In short: (§1)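 Mixture held 1 µM compound, 0.5 mg/mL microsomal protein (in-house pooled Balb/c mouse or pooled human), 100 mM Tris-HCl pH 7.4, and an NADPH-generating system (5 mM isocitric acid, 0.2 U/mL isocitric dehydrogenase, 5 mM MgCl2, 1 mM NADP+). Preincubated 5 min at 37 °C, started with NADP+, sampled at 0, 5, 10, 20 min. Quenched with cold acetonitrile containing 1 µM phenytoin internal standard. Compound loss measured by LC-MS/MS. Controls omitted NADPH and/or microsomes.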

[2] = Intrinsic clearance in monkey liver microsomes at 1 uM pre-incubated for 5 min followed by NADP+ addition and measured up to 20 mins by LC-MS analysis; assay type: ADME, Macaca mulatta, Microsome; details: rhesus monkey, read-out: CLH
[3] = biological target: Voltage-gated inwardly rectifying potassium channel KCNH2 (Homo sapiens, UniProt Q12809); experiment: Inhibition of human ERG in HEK293 cells assessed as effect on QT interval; assay type: cell-based; details: human, hek293
[4] = biological target: T1, Proteasome Macropain subunit MB1 (Homo sapiens, UniProt P28074); experiment: Inhibition of human chymotrypsin-like activity of 20S proteasome using Suc-LLVY-AMC as substrate pre-incubated for 10 mins followed by substrate addition and measured after 1 hr by spectrofluorimetry; details: read-out: IC50
T1 sequence (P28074 whole entry): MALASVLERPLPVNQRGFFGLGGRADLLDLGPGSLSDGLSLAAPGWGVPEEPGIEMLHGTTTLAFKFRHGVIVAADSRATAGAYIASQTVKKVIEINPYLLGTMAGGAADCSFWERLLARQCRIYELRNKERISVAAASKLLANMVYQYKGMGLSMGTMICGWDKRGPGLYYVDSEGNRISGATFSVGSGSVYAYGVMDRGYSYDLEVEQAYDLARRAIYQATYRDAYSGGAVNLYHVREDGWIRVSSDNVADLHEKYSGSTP

[5] = Potency index, ratio of compound half life in human liver microsomes to carfilzomib half life in human liver microsomes; assay type: ADME, Microsome
[6] = Half life in BALB/c mouse liver microsomes at 1 uM pre-incubated for 5 mins followed by NADP+ addition and measured up to 20 mins by LC-MS analysis; assay type: ADME, Microsome; in short: as §1
[7] = Half life in rat liver microsomes at 1 uM pre-incubated for 5 mins followed by NADP+ addition and measured up to 20 mins by LC-MS analysis; assay type: ADME, Microsome
[8] = Half life in monkey liver microsomes at 1 uM pre-incubated for 5 mins followed by NADP+ addition and measured up to 20 mins by LC-MS analysis; assay type: ADME, Macaca mulatta, Microsome; details: rhesus monkey
[9] = Intrinsic clearance in BALB/c mouse liver microsomes at 1 uM pre-incubated for 5 mins followed by NADP+ addition and measured up to 20 mins by LC-MS analysis; assay type: ADME, Microsome; details: read-out: CLH; in short: as §1
[10] = Half life in dog liver microsomes at 1 uM pre-incubated for 5 mins followed by NADP+ addition and measured up to 20 mins by LC-MS analysis; assay type: ADME, Canis lupus familiaris, Microsome
[11] = Intrinsic clearance in dog liver microsomes at 1 uM pre-incubated for 5 mins followed by NADP+ addition and measured up to 20 mins by LC-MS analysis; assay type: ADME, Canis lupus familiaris, Microsome; details: read-out: CLH
RPMI-8226 [12] = experiment: Cytotoxicity against human RPMI8226 cells assessed as cell viability measured after 72 hrs by celltiter96 aqueous cell proliferation assay; assay type: functional, cell-based; details: RPMI-8226, 72 h
In short: (§2)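 Suspension cells in log phase plated at 5000 (RPMI8226) or 10000 (U266B1) cells per well. Viability read after 72 h by MTS-type CellTiter 96 AQueous One assay on a plate reader. IC50 reported, three repeats.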

U-266 = experiment: Cytotoxicity against human U266B1 cells assessed as cell viability measured after 72 hrs by celltiter96 aqueous cell proliferation assay; assay type: functional, cell-based; details: U-266, 72 h; in short: as §2
RPMI-8226 [13] = experiment: Antitumour activity against luciferase expressing human RPMI8226 cells xenografted in NOD/SCID mouse assessed as tumor growth at 2 mg/kg, iv qd for 21 days by caliper method relative to control; assay type: functional
In short: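 NOD/SCID mice given subcutaneous 5 × 10^6 luciferase-expressing RPMI-8226 cells. Randomized at mean tumour 100-150 mm3, n = 3 per group. Dosed i.v. 2 mg/kg QD for 3 weeks. Tumour also imaged by IVIS, ROI […] taken 3 min after D-luciferin 150 mg/kg. Caliper volume V = length×width²/2, RTV = Vt/V0. T/C% = mean RTV treated / mean RTV control × 100.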

[14] = Half life in human liver microsomes at 1 uM pre-incubated for 5 mins followed by NADP+ addition and measured up to 20 mins by LC-MS analysis; assay type: ADME, Microsome; in short: as §1
[15] = Intrinsic clearance in rat liver microsomes at 1 uM pre-incubated for 5 mins followed by NADP+ addition and measured up to 20 mins by LC-MS analysis; assay type: ADME, Microsome; details: read-out: CLH

Sequence of Voltage-gated inwardly rectifying potassium channel KCNH2 (Q12809 whole entry): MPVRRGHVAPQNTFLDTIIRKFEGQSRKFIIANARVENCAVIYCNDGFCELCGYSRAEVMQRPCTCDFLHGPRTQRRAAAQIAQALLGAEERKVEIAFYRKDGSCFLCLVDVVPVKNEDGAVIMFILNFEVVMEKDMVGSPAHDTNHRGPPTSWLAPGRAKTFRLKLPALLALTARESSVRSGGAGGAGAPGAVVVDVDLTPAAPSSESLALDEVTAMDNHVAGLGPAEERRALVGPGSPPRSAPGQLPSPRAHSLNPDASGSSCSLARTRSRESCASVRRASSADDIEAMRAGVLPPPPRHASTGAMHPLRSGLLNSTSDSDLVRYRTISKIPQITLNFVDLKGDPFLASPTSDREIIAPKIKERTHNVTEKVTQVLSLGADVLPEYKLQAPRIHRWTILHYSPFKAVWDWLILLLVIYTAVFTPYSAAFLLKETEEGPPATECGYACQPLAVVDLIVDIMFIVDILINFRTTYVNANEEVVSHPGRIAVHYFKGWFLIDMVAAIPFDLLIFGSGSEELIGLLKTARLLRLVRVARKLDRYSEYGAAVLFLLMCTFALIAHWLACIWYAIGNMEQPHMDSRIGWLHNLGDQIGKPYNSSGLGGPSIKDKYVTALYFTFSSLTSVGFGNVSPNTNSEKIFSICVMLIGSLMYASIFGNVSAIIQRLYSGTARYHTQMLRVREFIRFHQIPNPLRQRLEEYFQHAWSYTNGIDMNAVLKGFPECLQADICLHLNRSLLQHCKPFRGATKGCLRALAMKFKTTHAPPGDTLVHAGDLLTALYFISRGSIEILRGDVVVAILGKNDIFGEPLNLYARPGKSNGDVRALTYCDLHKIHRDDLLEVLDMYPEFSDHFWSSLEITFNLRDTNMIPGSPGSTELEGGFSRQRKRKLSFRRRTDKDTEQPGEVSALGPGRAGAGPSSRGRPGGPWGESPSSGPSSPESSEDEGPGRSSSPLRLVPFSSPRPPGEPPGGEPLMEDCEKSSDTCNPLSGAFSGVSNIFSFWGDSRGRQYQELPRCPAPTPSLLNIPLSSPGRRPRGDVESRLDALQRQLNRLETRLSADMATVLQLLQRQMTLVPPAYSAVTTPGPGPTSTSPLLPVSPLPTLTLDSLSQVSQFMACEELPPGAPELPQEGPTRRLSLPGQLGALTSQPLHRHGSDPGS

CC(C)C[C@H](NC(=O)[C@H](Cc1cscn1)NC(=O)CN1CCOCC1)C(=O)N[C@@H](Cc1ccccc1)C(=O)N[C@@H](CC(C)C)C(=O)[C@@]1(C)CO1
T/C (ARH-77): 37.6%
microsomal CLint at 1 µM [1]: 1300 µL/min/mg
microsomal CLint at 1 µM [2]: 6560 µL/min/mg
inhibition (INH) [3]: Not Active
IC50 [4]: 36.8 nM
Ratio [5]: 4
half-life at 1 µM [6]: 1.1 min
half-life at 1 µM [7]: 1.36 min
half-life at 1 µM [8]: 0.211 min
microsomal CLint at 1 µM [9]: 1250 µL/min/mg
half-life at 1 µM [10]: 0.243 min
microsomal CLint at 1 µM [11]: 5710 µL/min/mg
IC50 (RPMI-8226 [12]): 27.7 nM
IC50 (U-266): 24.5 nM
T/C (RPMI-8226 [13]): 49.5%
half-life at 1 µM [14]: 1.07 min
microsomal CLint at 1 µM [15]: 1020 µL/min/mg
